Laboratory results taken from ChEMBL document CHEMBL1139352, “Synthesis and evaluation of novel inhibitors of Pim-1 and Pim-2 protein kinases” (J Med Chem, 2009).

Assays:
[1] = target: Aurora kinase A (Homo sapiens) (UniProt O14965); experiment: Inhibition of AurA at 5 uM
Mus musculus [2] = experiment: Toxicity in Swiss Webster mouse assessed as amylase level at 50 mg/kg, ip daily for 7 days measured after 7 days; type: organism-based; parameters: dose 50 mg/kg, route intraperitoneal; details: in vivo, 168 h
Mus musculus [3] = experiment: Toxicity in Swiss Webster mouse assessed as hemoglobin level at 10 mg/kg, ip daily for 7 days measured after 7 days; type: organism-based; parameters: dose 10 mg/kg, route intraperitoneal; details: in vivo, 168 h
[4] = target: 5'-AMP-activated protein kinase subunit beta-1 (Homo sapiens) (UniProt Q9Y478); experiment: Inhibition of AMPK at 5 uM
Mus musculus [5] = experiment: Toxicity in Swiss Webster mouse assessed as blood urea nitrogen level at 50 mg/kg, ip daily for 7 days measured after 7 days; type: organism-based; parameters: dose 50 mg/kg, route intraperitoneal; details: in vivo, 168 h
Mus musculus [6] = experiment: Toxicity in Swiss Webster mouse assessed as phosphate level at 10 mg/kg, ip daily for 7 days measured after 7 days; type: organism-based; parameters: dose 10 mg/kg, route intraperitoneal; details: in vivo, 168 h
Mus musculus [7] = experiment: Toxicity in Swiss Webster mouse assessed as lymphocyte count at 50 mg/kg, ip daily for 7 days measured after 7 days; type: organism-based; parameters: dose 50 mg/kg, route intraperitoneal; details: in vivo, 168 h
[8] = target: Mitogen-activated protein kinase 1 (Homo sapiens) (UniProt P28482); experiment: Inhibition of Erk2 at 5 uM
[9] = target: Cytoplasmic tyrosine-protein kinase BMX (Homo sapiens) (UniProt P51813); experiment: Inhibition of BMX at 5 uM
Mus musculus [10] = experiment: Toxicity in Swiss Webster mouse assessed as granulocyte count at 3 mg/kg, ip daily for 7 days measured after 7 days; type: organism-based; parameters: dose 3 mg/kg, route intraperitoneal; details: in vivo, 168 h
[11] = target: Ribosomal protein S6 kinase alpha-1 (Homo sapiens) (UniProt Q15418); experiment: Inhibition of RSK1 at 5 uM
Mus musculus [12] = experiment: Toxicity in Swiss Webster mouse assessed as lymphocyte count at 3 mg/kg, ip daily for 7 days measured after 7 days; type: organism-based; parameters: dose 3 mg/kg, route intraperitoneal; details: in vivo, 168 h
[13] = target: Mitogen-activated protein kinase 3 (Homo sapiens) (UniProt P27361); experiment: Inhibition of Erk1 at 5 uM
[14] = target: Insulin-like growth factor 1 receptor (Homo sapiens) (UniProt P08069); experiment: Inhibition of IGF1R at 5 uM
[15] = Inhibition of CAMK2 at 5 uM
Mus musculus [16] = experiment: Toxicity in Swiss Webster mouse assessed as Na+ level at 3 mg/kg, ip daily for 7 days measured after 7 days; type: organism-based; parameters: dose 3 mg/kg, route intraperitoneal; details: in vivo, 168 h
[17] = target: Serine/threonine-protein kinase Chk2 (Homo sapiens) (UniProt O96017); experiment: Inhibition of CHK2 at 5 uM
Mus musculus [18] = experiment: Toxicity in Swiss Webster mouse assessed as K+ level at 10 mg/kg, ip daily for 7 days measured after 7 days; type: organism-based; parameters: dose 10 mg/kg, route intraperitoneal; details: in vivo, 168 h
[19] = target: Fibroblast growth factor receptor 1 (Homo sapiens) (UniProt P11362); experiment: Inhibition of FGFR1 at 5 uM
[20] = target: Serine/threonine-protein kinase pim-2 (Homo sapiens, UniProt Q9P1W9); experiment: Inhibition of PIM2 at 5 uM
[21] = Antitumor activity against mouse JC cells xenografted BALB/c mouse assessed as tumor growth inhibition at 50 mg/kg, ip for 5 days per week; type: functional; parameters: scale not given: the % may be the effect or the level left; details: route intraperitoneal
In short: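 Syngeneic model: female Balb/c mice were implanted subcutaneously with 1 × 10⁶ JC murine mammary adenocarcinoma cells in PBS. Once tumors were palpable, mice were randomized into groups. They received intraperitoneal injections once daily, five days per week, of either vehicle (50% DMSO : 50% PBS) or 50 mg/kg. Tumor volume was taken as (L × W²)/2. n = 5 mice per group; mean ± standard error.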

Mus musculus [22] = experiment: Toxicity in Swiss Webster mouse assessed as albumin level at 50 mg/kg, ip daily for 7 days measured after 7 days; type: organism-based; parameters: dose 50 mg/kg, route intraperitoneal; details: in vivo, 168 h
Mus musculus [23] = experiment: Toxicity in Swiss Webster mouse assessed as Na+ level at 50 mg/kg, ip daily for 7 days measured after 7 days; type: organism-based; parameters: dose 50 mg/kg, route intraperitoneal; details: in vivo, 168 h
Mus musculus [24] = experiment: Toxicity in Swiss Webster mouse assessed as granulocyte count at 10 mg/kg, ip daily for 7 days measured after 7 days; type: organism-based; parameters: dose 10 mg/kg, route intraperitoneal; details: in vivo, 168 h
[25] = target: MAP kinase-activated protein kinase 2 (Homo sapiens) (UniProt P49137); experiment: Inhibition of MAPKAPK2 at 5 uM
[26] = Inhibition of PKA at 5 uM
Mus musculus [27] = experiment: Toxicity in Swiss Webster mouse assessed as monocyte count at 3 mg/kg, ip daily for 7 days measured after 7 days; type: organism-based; parameters: dose 3 mg/kg, route intraperitoneal; details: in vivo, 168 h
Mus musculus [28] = experiment: Toxicity in Swiss Webster mouse assessed as alanine aminotransferase level at 3 mg/kg, ip daily for 7 days measured after 7 days; type: organism-based; parameters: dose 3 mg/kg, route intraperitoneal; details: in vivo, 168 h
Mus musculus [29] = experiment: Toxicity in Swiss Webster mouse assessed as alkaline phosphatase level at 10 mg/kg, ip daily for 7 days measured after 7 days; type: organism-based; parameters: dose 10 mg/kg, route intraperitoneal; details: in vivo, 168 h
[30] = target: Vascular endothelial growth factor receptor 2 (Homo sapiens) (UniProt P35968); experiment: Inhibition of KDR at 5 uM
Mus musculus [31] = experiment: Toxicity in Swiss Webster mouse assessed as monocyte count at 50 mg/kg, ip daily for 7 days measured after 7 days; type: organism-based; parameters: dose 50 mg/kg, route intraperitoneal; details: in vivo, 168 h
[32] = target: Calcium/calmodulin-dependent protein kinase type IV (Homo sapiens) (UniProt Q16566); experiment: Inhibition of CAMK4 at 5 uM
Mus musculus [33] = experiment: Toxicity in Swiss Webster mouse assessed as Na+ level at 10 mg/kg, ip daily for 7 days measured after 7 days; type: organism-based; parameters: dose 10 mg/kg, route intraperitoneal; details: in vivo, 168 h
[34] = target: Serine/threonine-protein kinase PAK 2 (Homo sapiens) (UniProt Q13177); experiment: Inhibition of PAK2 at 5 uM
[35] = target: MAP kinase-activated protein kinase 5 (Homo sapiens) (UniProt Q8IW41); experiment: Inhibition of PRAK at 5 uM
[36] = target: Mitogen-activated protein kinase 14 (Homo sapiens) (UniProt Q16539); experiment: Inhibition of p38alpha at 5 uM
[37] = target: RAF proto-oncogene serine/threonine-protein kinase (Homo sapiens) (UniProt P04049); experiment: Inhibition of c-Raf at 5 uM
Mus musculus [38] = experiment: Toxicity in Swiss Webster mouse assessed as blood urea nitrogen level at 3 mg/kg, ip daily for 7 days measured after 7 days; type: organism-based; parameters: dose 3 mg/kg, route intraperitoneal; details: in vivo, 168 h
Mus musculus [39] = experiment: Toxicity in Swiss Webster mouse assessed as albumin level at 3 mg/kg, ip daily for 7 days measured after 7 days; type: organism-based; parameters: dose 3 mg/kg, route intraperitoneal; details: in vivo, 168 h
[40] = target: Casein kinase I isoform delta (Homo sapiens) (UniProt P48730); experiment: Inhibition of CK1delta at 5 uM
[41] = target: Platelet-derived growth factor receptor alpha (Homo sapiens) (UniProt P16234); experiment: Inhibition of PDGFRalpha at 5 uM
Mus musculus [42] = experiment: Toxicity against mouse JC cells xenografted BALB/c mouse assessed as loss of body weight at 50 mg/kg, ip for 5 days per week; type: organism-based; parameters: dose 50 mg/kg, route intraperitoneal; details: in vivo, 120 h
Mus musculus [43] = experiment: Toxicity in Swiss Webster mouse assessed as amylase level at 10 mg/kg, ip daily for 7 days measured after 7 days; type: organism-based; parameters: dose 10 mg/kg, route intraperitoneal; details: in vivo, 168 h
Mus musculus [44] = experiment: Toxicity in Swiss Webster mouse assessed as alanine aminotransferase level at 10 mg/kg, ip daily for 7 days measured after 7 days; type: organism-based; parameters: dose 10 mg/kg, route intraperitoneal; details: in vivo, 168 h
[45] = target: Inhibitor of nuclear factor kappa-B kinase subunit beta (Homo sapiens) (UniProt O14920); experiment: Inhibition of IKK-beta at 5 uM
[46] = target: Ribosomal protein S6 kinase alpha-5 (Homo sapiens) (UniProt O75582); experiment: Inhibition of MSK1 at 5 uM
[47] = target: Interleukin-1 receptor-associated kinase 4 (Homo sapiens) (UniProt Q9NWZ3); experiment: Inhibition of IRAK4 at 5 uM

Sequence of Mitogen-activated protein kinase 1 (Homo sapiens) (P28482 whole entry): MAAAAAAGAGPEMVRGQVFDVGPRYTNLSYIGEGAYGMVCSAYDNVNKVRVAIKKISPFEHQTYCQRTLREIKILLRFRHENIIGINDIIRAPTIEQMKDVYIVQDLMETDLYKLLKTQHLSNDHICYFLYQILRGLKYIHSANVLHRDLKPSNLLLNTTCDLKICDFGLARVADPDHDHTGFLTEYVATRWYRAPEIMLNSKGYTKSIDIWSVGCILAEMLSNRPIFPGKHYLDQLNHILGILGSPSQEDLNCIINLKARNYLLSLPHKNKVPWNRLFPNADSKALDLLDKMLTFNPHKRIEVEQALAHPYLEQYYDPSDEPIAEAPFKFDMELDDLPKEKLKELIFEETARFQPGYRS
Sequence of MAP kinase-activated protein kinase 5 (Homo sapiens) (Q8IW41 whole entry): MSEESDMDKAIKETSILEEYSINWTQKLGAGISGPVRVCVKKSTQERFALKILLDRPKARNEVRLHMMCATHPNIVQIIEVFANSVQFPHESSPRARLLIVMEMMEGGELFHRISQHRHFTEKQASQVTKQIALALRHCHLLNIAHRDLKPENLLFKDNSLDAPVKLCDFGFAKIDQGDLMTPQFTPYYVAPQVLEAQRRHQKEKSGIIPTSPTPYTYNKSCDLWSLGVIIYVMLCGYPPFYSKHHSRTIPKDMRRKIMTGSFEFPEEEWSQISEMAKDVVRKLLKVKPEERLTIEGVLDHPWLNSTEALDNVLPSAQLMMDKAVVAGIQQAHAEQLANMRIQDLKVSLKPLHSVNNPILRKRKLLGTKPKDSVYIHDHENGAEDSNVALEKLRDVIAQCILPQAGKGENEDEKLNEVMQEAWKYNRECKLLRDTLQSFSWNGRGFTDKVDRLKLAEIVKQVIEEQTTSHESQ
Sequence of Ribosomal protein S6 kinase alpha-1 (Homo sapiens) (Q15418 whole entry): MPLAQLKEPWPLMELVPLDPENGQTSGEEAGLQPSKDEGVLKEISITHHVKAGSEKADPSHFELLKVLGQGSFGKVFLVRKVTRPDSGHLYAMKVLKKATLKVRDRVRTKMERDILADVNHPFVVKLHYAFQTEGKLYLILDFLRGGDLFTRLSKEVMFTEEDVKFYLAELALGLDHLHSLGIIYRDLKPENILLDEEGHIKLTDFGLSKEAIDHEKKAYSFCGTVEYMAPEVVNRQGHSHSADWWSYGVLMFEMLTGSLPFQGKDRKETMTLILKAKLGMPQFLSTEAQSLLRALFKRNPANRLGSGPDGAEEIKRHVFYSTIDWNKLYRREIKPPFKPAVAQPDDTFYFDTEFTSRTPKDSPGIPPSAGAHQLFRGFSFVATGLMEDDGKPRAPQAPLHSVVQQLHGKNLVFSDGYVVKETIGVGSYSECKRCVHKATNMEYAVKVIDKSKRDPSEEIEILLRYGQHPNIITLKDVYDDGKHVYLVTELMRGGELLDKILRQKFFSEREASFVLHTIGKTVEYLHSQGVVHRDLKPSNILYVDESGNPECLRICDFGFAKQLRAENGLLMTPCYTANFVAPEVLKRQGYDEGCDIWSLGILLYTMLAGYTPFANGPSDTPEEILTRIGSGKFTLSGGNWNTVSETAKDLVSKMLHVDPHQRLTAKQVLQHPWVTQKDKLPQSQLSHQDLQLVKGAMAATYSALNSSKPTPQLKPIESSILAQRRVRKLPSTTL
Sequence of Platelet-derived growth factor receptor alpha (Homo sapiens) (P16234 whole entry): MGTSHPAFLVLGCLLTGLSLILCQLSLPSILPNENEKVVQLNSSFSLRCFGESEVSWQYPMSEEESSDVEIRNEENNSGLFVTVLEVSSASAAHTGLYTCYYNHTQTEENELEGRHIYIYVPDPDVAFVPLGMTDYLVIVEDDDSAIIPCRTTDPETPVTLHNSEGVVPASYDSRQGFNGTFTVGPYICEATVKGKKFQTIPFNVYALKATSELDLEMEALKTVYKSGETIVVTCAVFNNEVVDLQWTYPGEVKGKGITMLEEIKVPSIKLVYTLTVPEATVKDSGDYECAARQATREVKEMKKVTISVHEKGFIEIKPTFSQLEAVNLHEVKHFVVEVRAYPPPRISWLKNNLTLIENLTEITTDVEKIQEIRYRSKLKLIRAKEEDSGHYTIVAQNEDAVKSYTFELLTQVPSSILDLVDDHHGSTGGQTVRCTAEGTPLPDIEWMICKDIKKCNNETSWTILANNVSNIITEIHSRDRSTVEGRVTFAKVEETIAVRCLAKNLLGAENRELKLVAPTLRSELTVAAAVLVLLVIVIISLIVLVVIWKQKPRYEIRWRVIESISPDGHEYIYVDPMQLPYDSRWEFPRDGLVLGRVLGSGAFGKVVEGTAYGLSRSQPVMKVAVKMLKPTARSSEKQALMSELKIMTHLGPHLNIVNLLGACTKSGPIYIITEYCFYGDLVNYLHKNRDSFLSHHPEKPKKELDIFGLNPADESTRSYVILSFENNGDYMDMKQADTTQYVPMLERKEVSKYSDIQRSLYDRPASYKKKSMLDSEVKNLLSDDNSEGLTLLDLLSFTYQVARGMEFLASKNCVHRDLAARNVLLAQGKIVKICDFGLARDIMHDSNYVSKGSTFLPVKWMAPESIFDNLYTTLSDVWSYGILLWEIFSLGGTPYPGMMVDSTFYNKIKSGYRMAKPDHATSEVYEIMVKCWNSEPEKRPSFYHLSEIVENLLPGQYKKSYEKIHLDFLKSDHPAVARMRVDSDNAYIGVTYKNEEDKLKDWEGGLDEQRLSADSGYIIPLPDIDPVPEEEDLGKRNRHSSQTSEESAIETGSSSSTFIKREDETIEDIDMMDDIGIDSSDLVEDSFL
Sequence of Insulin-like growth factor 1 receptor (Homo sapiens) (P08069 31-736 limits assumed): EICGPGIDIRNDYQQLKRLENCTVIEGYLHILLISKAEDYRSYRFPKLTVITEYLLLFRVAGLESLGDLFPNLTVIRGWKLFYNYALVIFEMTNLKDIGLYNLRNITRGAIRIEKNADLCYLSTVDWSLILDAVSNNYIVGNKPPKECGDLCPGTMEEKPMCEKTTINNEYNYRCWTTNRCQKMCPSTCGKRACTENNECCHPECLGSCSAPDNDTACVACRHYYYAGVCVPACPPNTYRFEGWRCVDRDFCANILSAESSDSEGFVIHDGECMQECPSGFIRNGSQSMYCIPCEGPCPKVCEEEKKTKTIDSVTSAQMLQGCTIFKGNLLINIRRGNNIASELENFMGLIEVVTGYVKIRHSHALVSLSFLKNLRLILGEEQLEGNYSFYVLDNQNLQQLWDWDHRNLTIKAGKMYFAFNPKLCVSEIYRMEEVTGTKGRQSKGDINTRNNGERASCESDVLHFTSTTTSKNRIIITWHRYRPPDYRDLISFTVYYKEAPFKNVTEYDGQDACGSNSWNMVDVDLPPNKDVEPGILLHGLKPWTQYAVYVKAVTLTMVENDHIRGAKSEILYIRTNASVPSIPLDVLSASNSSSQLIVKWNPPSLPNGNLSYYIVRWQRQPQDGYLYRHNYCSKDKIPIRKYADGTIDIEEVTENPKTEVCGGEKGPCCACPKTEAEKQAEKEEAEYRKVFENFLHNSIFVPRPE
Sequence of Insulin-like growth factor 1 receptor (Homo sapiens) (P08069 741-1367 limits assumed): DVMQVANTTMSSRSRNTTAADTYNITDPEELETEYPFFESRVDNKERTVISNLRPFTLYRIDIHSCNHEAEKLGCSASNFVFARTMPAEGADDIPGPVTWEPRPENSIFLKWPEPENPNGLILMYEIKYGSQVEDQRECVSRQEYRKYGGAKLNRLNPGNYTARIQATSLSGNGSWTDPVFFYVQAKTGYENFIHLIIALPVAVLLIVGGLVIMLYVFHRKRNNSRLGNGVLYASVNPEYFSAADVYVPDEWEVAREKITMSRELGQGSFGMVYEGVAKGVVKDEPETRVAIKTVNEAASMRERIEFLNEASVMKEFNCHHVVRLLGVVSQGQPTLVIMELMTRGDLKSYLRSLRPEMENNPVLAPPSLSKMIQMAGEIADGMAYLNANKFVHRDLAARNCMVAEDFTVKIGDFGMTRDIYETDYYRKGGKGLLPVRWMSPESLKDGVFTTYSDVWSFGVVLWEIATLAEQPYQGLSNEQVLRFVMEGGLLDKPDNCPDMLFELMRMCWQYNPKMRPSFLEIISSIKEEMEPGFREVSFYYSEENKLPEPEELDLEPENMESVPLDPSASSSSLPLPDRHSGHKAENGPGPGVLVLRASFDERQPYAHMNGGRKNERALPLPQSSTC
Sequence of Mitogen-activated protein kinase 3 (Homo sapiens) (P27361 whole entry): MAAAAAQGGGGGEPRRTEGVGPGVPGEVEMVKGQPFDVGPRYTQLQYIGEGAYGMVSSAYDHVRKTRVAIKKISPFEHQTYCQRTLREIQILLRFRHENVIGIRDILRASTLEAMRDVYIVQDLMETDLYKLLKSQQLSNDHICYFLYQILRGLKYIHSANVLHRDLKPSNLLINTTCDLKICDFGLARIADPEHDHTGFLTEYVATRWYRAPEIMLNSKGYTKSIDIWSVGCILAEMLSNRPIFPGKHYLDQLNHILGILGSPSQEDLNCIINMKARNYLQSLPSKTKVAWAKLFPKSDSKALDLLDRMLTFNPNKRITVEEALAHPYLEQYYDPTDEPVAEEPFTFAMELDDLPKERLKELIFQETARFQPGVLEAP
Sequence of Serine/threonine-protein kinase Chk2 (Homo sapiens) (O96017 whole entry): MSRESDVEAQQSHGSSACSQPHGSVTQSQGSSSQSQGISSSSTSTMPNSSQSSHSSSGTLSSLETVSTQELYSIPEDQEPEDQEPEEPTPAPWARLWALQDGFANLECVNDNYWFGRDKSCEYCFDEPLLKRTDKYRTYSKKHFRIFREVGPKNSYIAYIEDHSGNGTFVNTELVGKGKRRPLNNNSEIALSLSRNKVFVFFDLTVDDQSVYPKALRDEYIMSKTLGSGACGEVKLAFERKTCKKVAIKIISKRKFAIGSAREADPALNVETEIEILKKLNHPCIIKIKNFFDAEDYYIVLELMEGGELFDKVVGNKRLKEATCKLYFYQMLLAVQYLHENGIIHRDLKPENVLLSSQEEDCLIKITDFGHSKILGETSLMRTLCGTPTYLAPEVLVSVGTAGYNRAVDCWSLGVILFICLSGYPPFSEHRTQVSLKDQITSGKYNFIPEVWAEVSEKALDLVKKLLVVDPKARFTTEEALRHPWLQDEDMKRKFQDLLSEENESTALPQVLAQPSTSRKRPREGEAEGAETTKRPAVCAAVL

CCCOc1ccc(/C=C2\SC(=O)NC2=O)cc1
inhibition [1]: 4% | Activity (Mus musculus [2]): 760 U/L | Activity (Mus musculus [3]): 11.7 g/dL | inhibition [4]: 7% | Activity (Mus musculus [5]): 14 mg/dL | Activity (Mus musculus [6]): 5.7 mg/dL | Activity (Mus musculus [7]): 3.5 ×10⁹ /L | inhibition [8]: -1% | inhibition [9]: 10% | Activity (Mus musculus [10]): 0.01 ×10⁹ /L | inhibition [11]: 5% | Activity (Mus musculus [12]): 3.61 ×10⁹ /L | inhibition [13]: 1% | inhibition [14]: -1% | inhibition [15]: -1% | Activity (Mus musculus [16]): 150 mmol/L | inhibition [17]: 4% | Activity (Mus musculus [18]): 7.2 mmol/L | inhibition [19]: 1% | inhibition [20]: 62% | Activity [21]: 50% | Activity (Mus musculus [22]): 2.6 g/dL | Activity (Mus musculus [23]): 145 mmol/L | Activity (Mus musculus [24]): 0.61 ×10⁹ /L | inhibition [25]: 5% | inhibition [26]: 3% | Activity (Mus musculus [27]): 0.11 ×10⁹ /L | Activity (Mus musculus [28]): 40 U/L | Activity (Mus musculus [29]): 85 U/L | inhibition [30]: -4% | Activity (Mus musculus [31]): 0.04 ×10⁹ /L | inhibition [32]: -8% | Activity (Mus musculus [33]): 144 mmol/L | inhibition [34]: -1% | inhibition [35]: 4% | inhibition [36]: 0% | inhibition [37]: -1% | Activity (Mus musculus [38]): 17 mg/dL | Activity (Mus musculus [39]): 3.3 g/dL | inhibition [40]: 7% | inhibition [41]: 6% | Activity (Mus musculus [42]): Non-toxic | Activity (Mus musculus [43]): 816 U/L | Activity (Mus musculus [44]): 44 U/L | inhibition [45]: 10% | inhibition [46]: -1% | inhibition [47]: 5%
